PMC3711073 (Angewandte Chemie (International ed. in English), 2012)
Like-named read-outs stand apart in the source and are kept apart here.

Legend:
[1] = molecular target: MLL-GACKIX complex (GACKIX domain of CBP/p300) (Mus musculus, UniProt P45481); format: binding
Summary of the method: (§1)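 Test compound added at increasing concentrations to the preformed GACKIX domain complex with either fluorescein-tagged MLL activation-domain peptide or fluorescein-tagged pKID peptide. Displacement was tracked as the change in fluorescence polarization.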

[2] = molecular target: Fl-KID-GACKIX complex (GACKIX domain of CBP/p300) (Mus musculus, UniProt P45481); test: Fluorescence polarization inhibition of the Fl-KID-GACKIX complex; format: binding
Summary of the method: as §1

[3] = tested on: c-Jun-driven gene Cyclin D1; test: Cell-based assay of c-Jun-driven gene Cyclin D1 expression; conditions: SI Figure 7
VP2-Med15(107-357) = molecular target: T1, VP2-Med15(107-357) (Saccharomyces cerevisiae, UniProt P19659); test: Competitive FP binding assay of VP2 with Med15; conditions: specificity
T1 sequence (P19659 107-357): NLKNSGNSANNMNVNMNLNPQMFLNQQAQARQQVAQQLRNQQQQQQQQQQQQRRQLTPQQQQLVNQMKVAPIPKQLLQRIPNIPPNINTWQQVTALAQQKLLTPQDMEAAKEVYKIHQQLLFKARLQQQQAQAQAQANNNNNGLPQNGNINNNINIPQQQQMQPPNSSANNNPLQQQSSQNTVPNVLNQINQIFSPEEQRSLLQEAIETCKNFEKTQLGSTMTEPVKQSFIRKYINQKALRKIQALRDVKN

[4] = molecular target: GACKIX domain of CBP/p300 (Mus musculus, UniProt P45481); test: Ligand-detected 1D 1H-NMR binding to GACKIX with MLL and KID peptide competition; conditions: sekikaic acid 15 μM, GACKIX 5 μM, MLL and pKID peptide 15 μM each
Summary of the method: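 Aromatic 1H resonances of the test compound (15 μM) were recorded alone and after adding GACKIX (5 μM). MLL and pKID peptides (15 μM each) were then added singly or together. Resonance positions were compared with the unbound-state spectrum to judge reversal of binding.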

Chain of MLL-GACKIX complex (GACKIX domain of CBP/p300) (P45481 586-665 limits assumed, one chain of several): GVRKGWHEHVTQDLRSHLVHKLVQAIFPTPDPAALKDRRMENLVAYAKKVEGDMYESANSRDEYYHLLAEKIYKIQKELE
Chain of Fl-KID-GACKIX complex (GACKIX domain of CBP/p300) (P45481 586-665 limits assumed, one chain of several): as above
Chain of GACKIX domain of CBP/p300 (P45481 586-665 limits assumed): as the sequence (P45481 586-665 limits assumed, one chain of several) above

Row | Compound | Inhibition of Fl-MLL binding to GACKIX (in words) ([1]; competitive FP binding assay) | Inhibition of Fl-KID binding to GACKIX (in words) ([2]; competitive FP binding assay) | Effect on expression of c-Jun-driven gene Cyclin D1 in cells [3] | IC50 [1] | IC50 [2] | IC50 ([1]; read-out: IC50, inhibition of the MLL-GACKIX complex, FP, fluorescein-tagged MLL) | Inhibition of VP2-Med15(107-357) (in words) (VP2-Med15(107-357)) | Reversibility of binding to GACKIX [4]
1 | Cc1cc(OC(=O)c2c(C)cc(O)cc2O)cc(O)c1C(=O)O [lecanoric acid, reference compound] | unable to significantly inhibit | unable to significantly inhibit | no effect | – | – | – | – | –
2 | CCCCCc1c2c(cc(O)c1C(=O)O)OC(=O)c1c(cc(OC)cc1C(=O)CCCC)O2 [lobaric acid] | – | – | dose dependent down regulation | 17 µM | 25 µM | – | – | –
3 | CCCc1cc(OC)cc(O)c1C(=O)Oc1c(OC)cc(CCC)c(C(=O)O)c1O [sekikaic acid] | – | – | dose dependent down regulation | – | – | 34 µM | did not significantly inhibit | reversible
